Experimental data published in ChEMBL document CHEMBL5385870, “Amide containing NBTI antibacterials with reduced hERG inhibition, retained antimicrobial activity against gram-positive bacteria and in vivo efficacy” (Eur J Med Chem, 2023).
Values after ≈ are worked out from the molar mass of the structure shown. Active and inactive are the calls of the source. The calls are words filed in the database; no cut-off is given here.

Experiments:
Staphylococcus aureus [1] = assay: Bactericidal activity against methicillin-resistant Staphylococcus aureus ATCC 43300 at 4 times MIC measured for 24 hrs by time-kill kinetics based analysis; type: functional, organism-based
Staphylococcus aureus [2] = assay: Bactericidal activity against methicillin-resistant Staphylococcus aureus ATCC 43300 at 8 times MIC measured for 6 hrs by time-kill kinetics based analysis; type: functional, organism-based
[3] = Induction of drug resistance methicillin-resistant Staphylococcus aureus measured after 14 passages incubated for 20 hrs by microbroth dilution method; type: functional
Procedure, shortened: (§1)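 For serial passage, MRSA was run through daily broth-microdilution MIC tests. Cells from the ½× MIC wells were harvested, adjusted to 10^5 CFU/mL and used to inoculate the next passage, for 14 days. Triplicates, with ciprofloxacin as comparator, and the experiment was repeated twice.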

Staphylococcus aureus [4] = assay: Bactericidal activity against methicillin-resistant Staphylococcus aureus at 8 times MIC measured by time-kill kinetics based analysis
Staphylococcus aureus [5] = assay: Antibacterial activity against Staphylococcus aureus assessed as bacterial growth inhibition; type: functional
Staphylococcus aureus [6] = assay: Antibacterial activity against methicilin-resistant Staphylococcus aureus assessed as bacterial growth inhibition; type: functional
DNA gyrase [7] = target: DNA gyrase (Staphylococcus aureus, UniProt P0A0K8+P20831); assay: Inhibition of Staphylococcus aureus DNA gyrase supercoiling incubated for 30 mins in presence of ATP; type: protein-complex assay
Procedure, shortened: (§2)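 Gyrase supercoiling plate assay (triplex capture on streptavidin plates with immobilized biotinylated oligonucleotide): 1.5 U enzyme, 0.75 µg relaxed pNO1 plasmid, inhibitor in 10% DMSO/0.008% Tween-20, 37 °C 30 min, 30 µl. Buffer for E. coli: 35 mM Tris pH 7.5, 1 mM ATP; S. aureus: 40 mM HEPES-KOH pH 7.6, 2 mM ATP, 500 mM K-glutamate. Diamond dye fluorescence (ex 495/em 537 nm). Pre-screen 100 and 1 µM; IC50 from seven concentrations by four-parameter fit, mean of two runs.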

DNA gyrase [8] = target: DNA gyrase (Escherichia coli, UniProt P0AES4+P0AES6); assay: Inhibition of Escherichia coli DNA gyrase supercoiling incubated for 30 mins in presence of ATP; type: protein-complex assay; procedure, shortened: as §2
Topoisomerase IV = Topoisomerase IV (Staphylococcus aureus, UniProt P0C1S7+P0C1U9); assay: Inhibition of Staphylococcus aureus DNA topoisomerase 4 relaxation activity measured for 30 mins; type: protein-complex assay
Procedure, shortened: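 TopoIV relaxation plate assay: 1.5 U enzyme with 0.75 µg supercoiled pNO1 plasmid, inhibitor in 10% DMSO/0.008% Tween-20, 37 °C 30 min; E. coli buffer 40 mM HEPES-KOH pH 7.6 with 1 mM ATP, S. aureus buffer 50 mM Tris pH 7.5 with 1.5 mM ATP.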

[9] = Inhibition of Escherichia coli DNA topoisomerase 4 relaxation activity measured for 30 mins
Procedure, shortened: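 TopoIV relaxation plate assay: 1.5 U enzyme with 0.75 µg supercoiled pNO1 plasmid, inhibitor in 10% DMSO/0.008% Tween-20, 37 °C 30 min; E. coli buffer 40 mM HEPES-KOH pH 7.6 with 1 mM ATP, S. aureus buffer 50 mM Tris pH 7.5 with 1.5 mM ATP. Triplex capture, Diamond dye fluorescence 495/537 nm.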

[10] = target: DNA topoisomerase 2-alpha (Homo sapiens) (UniProt P11388); assay: Inhibition of human DNA topoisomerase 2-alpha assessed as residual activity at 100 uM incubated for 30 mins relative to control
[11] = target: Voltage-gated inwardly rectifying potassium channel KCNH2 (Homo sapiens, UniProt Q12809); assay: Inhibition of hERG fluorescence polarization assay; type: toxicity
HepG2 = assay: Cytotoxicity against human HepG2 cells assessed as inhibition of cell growth at 50 uM incubated for 72 hrs by […]; type: functional; set-up: scale not given: the % may be the effect or the level left
Procedure, shortened: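 HepG2 in DMEM with 10% FBS, 2 mM glutamine, penicillin/streptomycin, 37 °C, 5% CO₂; seeded 8,000 cells/well, attached overnight, then treated 1.25–100 µM or vehicle for 72 h. Metabolic activity by CellTiter 96 Aqueous One (MTS) absorbance 492 nm.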

Escherichia coli [12] = assay: Antimicrobial activity against multidrug-resistant Escherichia coli assessed as reduction in bacterial growth incubated for 20 hrs by broth microdilution analysis; type: functional
Procedure, shortened: (§3)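 MIC was determined by broth microdilution per CLSI/EUCAST. Inoculum was 10^5 CFU/mL in cation-adjusted Mueller-Hinton broth with TES, with compounds in DMSO, incubated 20 h at 35 °C. MIC was read visually as the lowest concentration without turbidity. Tetracycline was the plate control.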

Staphylococcus aureus [13] = assay: Antimicrobial activity against Staphylococcus aureus ATCC 29213 assessed as reduction in bacterial growth incubated for 20 hrs by broth microdilution analysis; type: functional; procedure, shortened: as §3
Escherichia coli [14] = assay: Antimicrobial activity against Escherichia coli ATCC 25922 assessed as reduction in bacterial growth incubated for 20 hrs by broth microdilution analysis; type: functional
Escherichia coli [15] = assay: Antimicrobial activity against Escherichia coli D22 assessed as reduction in bacterial growth incubated for 20 hrs by broth microdilution analysis; type: functional
Escherichia coli [16] = assay: Antimicrobial activity against Escherichia coli N43 assessed as reduction in bacterial growth incubated for 20 hrs by broth microdilution analysis; type: functional
Staphylococcus aureus [17] = assay: Antimicrobial activity against cefoxitin/ciprofloxacin/clindamycin/erythromycin/tetracycline/thiamulin/trimethoprim-resistant Staphylococcus aureus assessed as reduction in bacterial growth incubated for 20 hrs by broth microdilution analysis; type: functional; procedure, shortened: as §3
Staphylococcus aureus [18] = assay: Antimicrobial activity against cefoxitin/gentamicin/kanamycin/rifampicin/streptomycin/sulfamethoxazole/tetracycline-resistant Staphylococcus aureus assessed as reduction in bacterial growth incubated for 20 hrs by broth microdilution analysis; type: functional; procedure, shortened: as §3
Staphylococcus aureus [19] = assay: Antimicrobial activity against multidrug-resistant Staphylococcus aureus assessed as reduction in bacterial growth incubated for 20 hrs by broth microdilution analysis; type: functional; procedure, shortened: as §3
Klebsiella pneumoniae = assay: Antimicrobial activity against Klebsiella pneumoniae assessed as reduction in bacterial growth incubated for 20 hrs by broth microdilution analysis; type: functional
[20] = Antimicrobial activity against Salmonella alachua RDK 030c assessed as reduction in bacterial growth incubated for 20 hrs by broth microdilution analysis; type: functional
Pseudomonas aeruginosa = assay: Antimicrobial activity against Pseudomonas aeruginosa RDK 184 assessed as reduction in bacterial growth incubated for 20 hrs by broth microdilution analysis; type: functional
Enterococcus faecalis = assay: Antimicrobial activity against Enterococcus faecalis DRK 057 assessed as reduction in bacterial growth incubated for 20 hrs by broth microdilution analysis; type: functional
Acinetobacter baumannii = assay: Antimicrobial activity against Acinetobacter baumannii assessed as reduction in bacterial growth incubated for 20 hrs by broth microdilution analysis; type: functional
hERG [21] = assay: Selectivity index, ratio of IC50 for inhibition of hERG fluorescence polarization assay to MIC for antimicrobial activity against Staphylococcus aureus ATCC 29213 assessed as reduction in bacterial growth; type: toxicity; details: human; read-out: Selectivity Index
hERG [22] = assay: Selectivity index, ratio of IC50 for inhibition of hERG fluorescence polarization assay to MIC for antimicrobial activity against multidrug-resisitant Staphylococcus aureus assessed as reduction in bacterial growth; type: toxicity; details: human; read-out: Selectivity Index
Staphylococcus aureus [23] = assay: Bactericidal activity against methicillin-resistant Staphylococcus aureus ATCC 43300 measured for 8 hrs by time-kill kinetics based analysis; type: functional, organism-based
Staphylococcus aureus [24] = assay: Bactericidal activity against methicillin-resistant Staphylococcus aureus ATCC 43300 at 8 times MIC measured for 24 hrs by time-kill kinetics based analysis; type: functional, organism-based
Staphylococcus aureus [25] = assay: Bactericidal activity against methicillin-resistant Staphylococcus aureus at 8 times MIC measured for 8 hrs by time-kill kinetics based analysis; type: functional, organism-based
Staphylococcus aureus [26] = assay: Induction of drug resistance methicillin-resistant Staphylococcus aureus assessed as fold increase in MIC after 7 passages incubated for 20 hrs by microbroth dilution method; type: functional; procedure, shortened: as §1
[27] = Acute toxicity in zebrafish embryos assessed as lethal concentration compound administered from 6 hrs post fertilization and measured after 120 hrs post fertilization; set-up: species or system Danio rerio; details: in vivo
Procedure, shortened: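 Wild-type AB zebrafish embryos in E3 medium at 28 °C were exposed by immersion from 6 hpf to 0.39–25 µg/mL (top dose 12.5 µg/mL for one compound), with DMSO at most 0.25%. Controls were 0.25% DMSO and 25 µg/mL doxorubicin. Embryos were inspected daily for death and toxicity signs through 120 hpf. Runs were in triplicate, with 24 embryos per concentration.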

Staphylococcus aureus [28] = assay: Antibacterial activity against Methicillin-resistant Staphylococcus aureus BAA-1717 infected in CD-1 mouse thigh infection model assessed as reduction in bacterial load at 20 mg/kg, ip […]; type: functional; details: time 20 hrs
Staphylococcus aureus [29] = assay: Antibacterial activity against Methicillin-resistant Staphylococcus aureus BAA-1717 infected in CD-1 mouse thigh infection model assessed as reduction in bacterial load at 40 mg/kg, ip […]; type: functional
Staphylococcus aureus [30] = assay: Antibacterial activity against Methicillin-resistant Staphylococcus aureus BAA-1717 infected in CD-1 mouse thigh infection model assessed as fold change in log 10 cfu at 20 mg/kg, ip incubated for 2 hrs post infection; type: functional
Procedure, shortened: (§4)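 Female CD-1 neutropenic mice received 2.0×10^5 CFU of MRSA BAA-1717 (TCH 1516) by intramuscular injection into the right thigh. Thighs were excised at 2 h (therapy start controls) or 26 h, homogenised and plated for CFU/g. Four mice per group.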

Staphylococcus aureus [31] = assay: Antibacterial activity against Methicillin-resistant Staphylococcus aureus BAA-1717 infected in CD-1 mouse thigh infection model assessed as fold change in log 10 cfu at 40 mg/kg, ip incubated for 2 hrs post infection; type: functional; procedure, shortened: as §4
Staphylococcus aureus [32] = assay: Antibacterial activity against Methicillin-resistant Staphylococcus aureus BAA-1717 infected in CD-1 mouse thigh infection model assessed as fold change in log 10 cfu at 20 mg/kg, ip incubated for 26 hrs post infection; type: functional; procedure, shortened: as §4
Staphylococcus aureus [33] = assay: Antibacterial activity against Methicillin-resistant Staphylococcus aureus BAA-1717 infected in CD-1 mouse thigh infection model assessed as fold change in log 10 cfu at 40 mg/kg, ip incubated for 26 hrs post infection; type: functional; procedure, shortened: as §4

Sequence of Voltage-gated inwardly rectifying potassium channel KCNH2 (Q12809 whole entry): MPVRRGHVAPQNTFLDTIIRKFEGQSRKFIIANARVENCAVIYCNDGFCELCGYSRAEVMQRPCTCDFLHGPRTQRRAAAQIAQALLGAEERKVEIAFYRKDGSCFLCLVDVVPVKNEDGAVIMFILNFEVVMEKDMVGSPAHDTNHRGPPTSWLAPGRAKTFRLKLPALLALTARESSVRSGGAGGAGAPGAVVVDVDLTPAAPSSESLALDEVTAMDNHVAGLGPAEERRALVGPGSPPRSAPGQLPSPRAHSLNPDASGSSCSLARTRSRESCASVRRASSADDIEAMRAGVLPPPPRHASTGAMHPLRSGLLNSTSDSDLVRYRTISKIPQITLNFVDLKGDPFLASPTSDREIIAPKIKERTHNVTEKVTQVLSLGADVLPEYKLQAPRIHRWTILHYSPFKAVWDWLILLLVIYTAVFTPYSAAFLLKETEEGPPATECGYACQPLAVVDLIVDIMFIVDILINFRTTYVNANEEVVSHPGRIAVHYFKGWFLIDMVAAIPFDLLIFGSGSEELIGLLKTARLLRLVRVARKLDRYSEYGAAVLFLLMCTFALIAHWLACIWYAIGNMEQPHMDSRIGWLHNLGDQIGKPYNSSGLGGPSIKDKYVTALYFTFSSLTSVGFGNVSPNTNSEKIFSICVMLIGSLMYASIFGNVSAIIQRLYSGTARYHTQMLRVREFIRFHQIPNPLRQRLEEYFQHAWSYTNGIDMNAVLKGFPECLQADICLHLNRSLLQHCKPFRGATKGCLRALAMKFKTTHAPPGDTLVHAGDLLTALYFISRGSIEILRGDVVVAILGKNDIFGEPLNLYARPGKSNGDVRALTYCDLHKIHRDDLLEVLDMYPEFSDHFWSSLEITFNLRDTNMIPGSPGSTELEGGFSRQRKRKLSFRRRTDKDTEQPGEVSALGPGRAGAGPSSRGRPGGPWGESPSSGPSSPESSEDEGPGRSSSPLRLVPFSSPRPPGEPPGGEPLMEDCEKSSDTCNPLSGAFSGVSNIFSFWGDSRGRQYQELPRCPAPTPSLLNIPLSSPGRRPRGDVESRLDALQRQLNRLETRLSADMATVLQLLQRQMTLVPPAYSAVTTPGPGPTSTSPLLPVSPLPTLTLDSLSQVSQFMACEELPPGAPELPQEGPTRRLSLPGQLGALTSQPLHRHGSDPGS
Sequence of Topoisomerase IV (P0C1U9 whole entry): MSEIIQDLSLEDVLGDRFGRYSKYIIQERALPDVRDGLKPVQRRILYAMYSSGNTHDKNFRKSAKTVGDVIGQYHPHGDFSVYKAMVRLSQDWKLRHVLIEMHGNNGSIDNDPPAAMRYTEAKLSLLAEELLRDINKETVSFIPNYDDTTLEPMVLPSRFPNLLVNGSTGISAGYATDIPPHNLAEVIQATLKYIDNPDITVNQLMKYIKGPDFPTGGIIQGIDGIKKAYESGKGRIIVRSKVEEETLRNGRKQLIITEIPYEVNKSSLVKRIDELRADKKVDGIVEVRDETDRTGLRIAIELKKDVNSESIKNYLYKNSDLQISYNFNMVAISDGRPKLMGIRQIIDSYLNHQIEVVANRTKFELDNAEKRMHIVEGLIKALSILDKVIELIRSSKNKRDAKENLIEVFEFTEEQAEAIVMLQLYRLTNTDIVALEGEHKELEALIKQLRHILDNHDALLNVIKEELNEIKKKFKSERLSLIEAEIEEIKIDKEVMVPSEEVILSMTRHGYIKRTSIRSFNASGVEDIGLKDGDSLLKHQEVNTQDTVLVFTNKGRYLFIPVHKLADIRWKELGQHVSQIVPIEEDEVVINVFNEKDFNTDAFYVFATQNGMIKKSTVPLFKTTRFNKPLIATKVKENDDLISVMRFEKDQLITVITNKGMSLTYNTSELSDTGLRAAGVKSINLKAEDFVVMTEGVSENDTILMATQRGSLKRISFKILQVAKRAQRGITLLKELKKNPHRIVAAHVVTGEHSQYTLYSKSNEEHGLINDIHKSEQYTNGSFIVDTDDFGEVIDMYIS
Sequence of Topoisomerase IV (P0C1S7 whole entry): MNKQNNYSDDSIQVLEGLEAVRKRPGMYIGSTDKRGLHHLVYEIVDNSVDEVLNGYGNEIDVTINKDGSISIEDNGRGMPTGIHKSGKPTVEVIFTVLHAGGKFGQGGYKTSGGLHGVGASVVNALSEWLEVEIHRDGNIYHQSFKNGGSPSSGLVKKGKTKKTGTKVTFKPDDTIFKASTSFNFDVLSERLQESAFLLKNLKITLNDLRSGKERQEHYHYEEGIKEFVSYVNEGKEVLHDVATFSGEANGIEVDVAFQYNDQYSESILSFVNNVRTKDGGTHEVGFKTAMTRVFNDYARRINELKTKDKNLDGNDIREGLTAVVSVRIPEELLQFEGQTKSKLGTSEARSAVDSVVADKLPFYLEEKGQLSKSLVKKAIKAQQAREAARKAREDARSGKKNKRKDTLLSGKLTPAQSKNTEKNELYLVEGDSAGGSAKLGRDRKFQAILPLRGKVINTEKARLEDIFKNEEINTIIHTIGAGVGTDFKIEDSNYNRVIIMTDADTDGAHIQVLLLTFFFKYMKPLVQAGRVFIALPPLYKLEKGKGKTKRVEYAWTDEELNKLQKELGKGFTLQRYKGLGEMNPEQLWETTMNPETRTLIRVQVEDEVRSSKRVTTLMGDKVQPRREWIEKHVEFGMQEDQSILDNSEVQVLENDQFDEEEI
Sequence of DNA gyrase (Staphylococcus aureus, UniProt P0A0K8+P20831) (P0A0K8 whole entry): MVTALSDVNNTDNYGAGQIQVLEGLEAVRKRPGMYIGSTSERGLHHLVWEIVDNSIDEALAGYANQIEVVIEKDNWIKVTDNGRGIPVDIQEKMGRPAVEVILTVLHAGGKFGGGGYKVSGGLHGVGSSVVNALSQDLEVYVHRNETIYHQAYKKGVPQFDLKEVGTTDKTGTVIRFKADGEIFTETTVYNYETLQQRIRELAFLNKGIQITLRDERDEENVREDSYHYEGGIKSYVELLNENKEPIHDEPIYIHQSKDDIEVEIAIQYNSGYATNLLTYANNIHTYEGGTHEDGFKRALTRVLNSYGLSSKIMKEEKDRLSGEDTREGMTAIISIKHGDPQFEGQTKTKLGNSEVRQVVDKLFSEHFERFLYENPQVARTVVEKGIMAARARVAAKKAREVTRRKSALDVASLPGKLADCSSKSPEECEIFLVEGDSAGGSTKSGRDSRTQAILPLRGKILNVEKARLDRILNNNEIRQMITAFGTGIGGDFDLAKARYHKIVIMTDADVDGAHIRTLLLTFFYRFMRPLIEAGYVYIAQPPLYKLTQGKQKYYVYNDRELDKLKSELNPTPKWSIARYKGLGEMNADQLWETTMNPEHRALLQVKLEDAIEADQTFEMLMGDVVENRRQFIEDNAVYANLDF
Sequence of DNA gyrase (Staphylococcus aureus, UniProt P0A0K8+P20831) (P20831 whole entry): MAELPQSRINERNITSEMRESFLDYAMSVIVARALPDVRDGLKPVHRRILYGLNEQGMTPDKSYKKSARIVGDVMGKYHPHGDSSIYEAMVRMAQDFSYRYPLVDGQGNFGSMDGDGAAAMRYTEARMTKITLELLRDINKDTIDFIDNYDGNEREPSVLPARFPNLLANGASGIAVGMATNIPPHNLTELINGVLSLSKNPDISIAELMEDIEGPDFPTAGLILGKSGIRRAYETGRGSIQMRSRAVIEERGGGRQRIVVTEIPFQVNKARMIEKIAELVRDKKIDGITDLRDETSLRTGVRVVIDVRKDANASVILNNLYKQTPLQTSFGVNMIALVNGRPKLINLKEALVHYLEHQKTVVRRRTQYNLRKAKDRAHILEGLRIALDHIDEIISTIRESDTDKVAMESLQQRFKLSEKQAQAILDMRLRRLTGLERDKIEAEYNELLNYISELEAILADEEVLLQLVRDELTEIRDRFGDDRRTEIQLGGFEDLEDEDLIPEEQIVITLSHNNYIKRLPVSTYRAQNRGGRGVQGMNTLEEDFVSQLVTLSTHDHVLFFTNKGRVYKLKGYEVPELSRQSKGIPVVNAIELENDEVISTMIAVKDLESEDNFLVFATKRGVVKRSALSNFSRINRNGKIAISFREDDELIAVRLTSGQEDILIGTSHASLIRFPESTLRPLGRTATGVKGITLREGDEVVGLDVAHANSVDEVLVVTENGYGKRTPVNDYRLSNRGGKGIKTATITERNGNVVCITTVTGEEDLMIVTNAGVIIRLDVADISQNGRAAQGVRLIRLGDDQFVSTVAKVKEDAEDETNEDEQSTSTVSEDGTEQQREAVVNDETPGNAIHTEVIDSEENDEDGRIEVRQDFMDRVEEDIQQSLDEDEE

SMILES: O=C(O)c1cn(C2CC2)c2cc(N3CCNCC3)c(F)cc2c1=O [CIPROFLOXACIN]
- Activity (Staphylococcus aureus [1]): Active
- Activity (Staphylococcus aureus [2]): Active
- MIC [3]: 2 µg/mL (≈ 6.04 µM)
- Activity (Staphylococcus aureus [4]): Active

SMILES: COc1ccc2nccc(OC[C@@H]3CC[C@@H](NC(=O)c4cc(F)c(Br)c(F)c4)CO3)c2n1
- MIC (Staphylococcus aureus [5]): 0.016 µg/mL (≈ 0.0315 µM)
- MIC (Staphylococcus aureus [6]): 0.031 µg/mL (≈ 0.061 µM)
- IC50 (DNA gyrase [7]): 185 nM
- IC50 (DNA gyrase [8]): 365 nM
- IC50 (Topoisomerase IV): 341 nM
- IC50 [9]: 59 nM
- Activity [10]: 99.4%
- IC50 [11]: > 30000 nM
- Activity (HepG2): 89%
- MIC (Escherichia coli [12]): > 252 µM
- MIC (Staphylococcus aureus [13]): 0.031 µM (≈ 0.0158 µg/mL)
- MIC (Escherichia coli [14]): 252 µM (≈ 128 µg/mL)
- MIC (Escherichia coli [15]): 252 µM (≈ 128 µg/mL)
- MIC (Escherichia coli [16]): 0.061 µM (≈ 0.031 µg/mL)
- MIC (Staphylococcus aureus [17]): 0.061 µM (≈ 0.031 µg/mL)
- MIC (Staphylococcus aureus [18]): 0.031 µM (≈ 0.0158 µg/mL)
- MIC (Staphylococcus aureus [19]): 0.124 µM (≈ 0.063 µg/mL)
- MIC (Klebsiella pneumoniae): > 252 µM
- MIC [20]: > 252 µM
- MIC (Pseudomonas aeruginosa): > 252 µM
- MIC (Enterococcus faecalis): 4.07 µM (≈ 2.07 µg/mL)
- MIC (Acinetobacter baumannii): 252 µM (≈ 128 µg/mL)
- selectivity ratio (hERG [21]): ≥ 953
- selectivity ratio (hERG [22]): ≥ 492
- Activity (Staphylococcus aureus [23]): Dose-Dependent Effect
- Activity (Staphylococcus aureus [24]): inactive
- Activity (Staphylococcus aureus [25]): Active
- fold change (FC) (Staphylococcus aureus [26]): 8
- MIC [3]: 0.128 µg/mL (≈ 0.252 µM)
- LC50 at 114 h [27]: > 25 µg/mL
- Activity (Staphylococcus aureus [28]): 5.43 log10CFU/g
- Activity (Staphylococcus aureus [29]): 5.01 log10CFU/g
- FC (Staphylococcus aureus [30]): -0.47
- FC (Staphylococcus aureus [31]): -0.89
- FC (Staphylococcus aureus [32]): -3.43
- FC (Staphylococcus aureus [33]): -3.85
